Test results published in ChEMBL document CHEMBL3734675, “Synthesis, antimycobacterial and antibacterial activity of fluoroquinolone derivatives containing an 3-alkoxyimino-4-(cyclopropylanimo)methylpyrrolidine moiety” (2015).
Converted amounts (≈) assume the structure as drawn.

Tests used:
Assay type in all cases: functional
Staphylococcus aureus [1] = experiment: Antibacterial activity against Staphylococcus aureus CMCC 26003 after 18 to 24 hrs by two-fold serial dilution method
Procedure, shortened: (§1)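 Twofold serial dilution in agar media against Gram-positive and Gram-negative strains. Plates incubated at 35 °C for 18–24 h. MIC read as the lowest compound concentration giving complete inhibition of bacterial growth.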

Klebsiella pneumoniae [2] = experiment: Antibacterial activity against Klebsiella pneumoniae 14-2 after 18 to 24 hrs by two-fold serial dilution method; procedure, shortened: as §1
[3] = test system: Staphylococcus epidermidis; experiment: Antibacterial activity against methicillin-resistant Staphylococcus epidermidis 14-37 after 18 to 24 hrs by two-fold serial dilution method
Procedure, shortened: (§2)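 Agar media, standard twofold serial dilution. MIC is the lowest concentration giving complete inhibition of bacterial growth after incubation at 35 °C for 18–24 h. Ciprofloxacin and levofloxacin were run as comparators.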

[4] = test system: Mycobacterium tuberculosis; experiment: Antimycobacterial activity against Mycobacterium tuberculosis H37Rv ATCC 27294 incubated for 7 days by microplate Alamar Blue assay; conditions: H37Rv ATCC 27294, 168 h
Procedure, shortened: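 Fluorescence read-out. MIC is the lowest concentration that reduces fluorescence by at least 90% relative to the mean of replicate bacterium-only controls. Isoniazid and rifampicin were included as reference drugs.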

[5] = test system: Staphylococcus epidermidis; experiment: Antibacterial activity against methicillin-resistant Staphylococcus epidermidis 14-21 after 18 to 24 hrs by two-fold serial dilution method; procedure, shortened: as §2
Staphylococcus aureus [6] = experiment: Antibacterial activity against methicillin-sensitive Staphylococcus aureus 14-1 after 18 to 24 hrs by two-fold serial dilution method; procedure, shortened: as §1
Enterococcus faecalis [7] = experiment: Antibacterial activity against Enterococcus faecalis 14-2 after 18 to 24 hrs by two-fold serial dilution method; procedure, shortened: as §1
Staphylococcus aureus [8] = experiment: Antibacterial activity against methicillin-sensitive Staphylococcus aureus 14-4 after 18 to 24 hrs by two-fold serial dilution method; procedure, shortened: as §1
Staphylococcus aureus [9] = experiment: Antibacterial activity against methicillin-resistant Staphylococcus aureus 14-4 after 18 to 24 hrs by two-fold serial dilution method; procedure, shortened: as §2
Klebsiella pneumoniae [10] = experiment: Antibacterial activity against Klebsiella pneumoniae 14-3 after 18 to 24 hrs by two-fold serial dilution method; procedure, shortened: as §1
Klebsiella pneumoniae [11] = experiment: Antibacterial activity against extended-spectrum beta-lactamase producing Klebsiella pneumoniae 14-18 after 18 to 24 hrs by two-fold serial dilution method; procedure, shortened: as §1
Klebsiella pneumoniae [12] = experiment: Antibacterial activity against Klebsiella pneumoniae 14-1 after 18 to 24 hrs by two-fold serial dilution method; procedure, shortened: as §1
Escherichia coli [13] = experiment: Antibacterial activity against Escherichia coli 14-1 after 18 to 24 hrs by two-fold serial dilution method; procedure, shortened: as §1
Staphylococcus aureus [14] = experiment: Antibacterial activity against methicillin-resistant Staphylococcus aureus 14-5 after 18 to 24 hrs by two-fold serial dilution method; procedure, shortened: as §2
Pseudomonas aeruginosa [15] = experiment: Antibacterial activity against Pseudomonas aeruginosa 14-16 after 18 to 24 hrs by two-fold serial dilution method; procedure, shortened: as §1
Klebsiella pneumoniae [16] = experiment: Antibacterial activity against Klebsiella pneumoniae 14-4 after 18 to 24 hrs by two-fold serial dilution method; procedure, shortened: as §1
Enterococcus faecium [17] = experiment: Antibacterial activity against Enterococcus faecium 14-2 after 18 to 24 hrs by two-fold serial dilution method; procedure, shortened: as §1
Streptococcus pneumoniae = experiment: Antibacterial activity against methicillin-resistant Streptococcus pneumoniae ATCC 19615 after 18 to 24 hrs by two-fold serial dilution method; procedure, shortened: as §2
Pseudomonas aeruginosa [18] = experiment: Antibacterial activity against Pseudomonas aeruginosa 14-14 after 18 to 24 hrs by two-fold serial dilution method; procedure, shortened: as §1
Enterococcus faecium [19] = experiment: Antibacterial activity against Enterococcus faecium 14-6 after 18 to 24 hrs by two-fold serial dilution method; procedure, shortened: as §1
Escherichia coli [20] = experiment: Antibacterial activity against Escherichia coli 14-2 after 18 to 24 hrs by two-fold serial dilution method; procedure, shortened: as §1
Enterococcus faecium [21] = experiment: Antibacterial activity against Enterococcus faecium 14-5 after 18 to 24 hrs by two-fold serial dilution method; procedure, shortened: as §1
[22] = test system: Staphylococcus epidermidis; experiment: Antibacterial activity against methicillin-sensitive Staphylococcus epidermidis 14-2 after 18 to 24 hrs by two-fold serial dilution method; procedure, shortened: as §1
Staphylococcus aureus [23] = experiment: Antibacterial activity against methicillin-sensitive Staphylococcus aureus 14-3 after 18 to 24 hrs by two-fold serial dilution method; procedure, shortened: as §1
Enterococcus faecalis [24] = experiment: Antibacterial activity against Enterococcus faecalis 14-1 after 18 to 24 hrs by two-fold serial dilution method; procedure, shortened: as §1
Escherichia coli [25] = experiment: Antibacterial activity against Escherichia coli ATCC 25922 after 18 to 24 hrs by two-fold serial dilution method; procedure, shortened: as §1
[26] = test system: Staphylococcus epidermidis; experiment: Antibacterial activity against methicillin-resistant Staphylococcus epidermidis 14-39 after 18 to 24 hrs by two-fold serial dilution method; procedure, shortened: as §2
Pseudomonas aeruginosa [27] = experiment: Antibacterial activity against Pseudomonas aeruginosa 14-9 after 18 to 24 hrs by two-fold serial dilution method; procedure, shortened: as §1
Escherichia coli [28] = experiment: Antibacterial activity against extended-spectrum beta-lactamase producing Escherichia coli 14-1 after 18 to 24 hrs by two-fold serial dilution method; procedure, shortened: as §1
Klebsiella pneumoniae [29] = experiment: Antibacterial activity against extended-spectrum beta-lactamase producing Klebsiella pneumoniae 14-19 after 18 to 24 hrs by two-fold serial dilution method; procedure, shortened: as §1
Escherichia coli [30] = experiment: Antibacterial activity against extended-spectrum beta-lactamase producing Escherichia coli 14-2 after 18 to 24 hrs by two-fold serial dilution method; procedure, shortened: as §1
Pseudomonas aeruginosa [31] = experiment: Antibacterial activity against Pseudomonas aeruginosa 14-15 after 18 to 24 hrs by two-fold serial dilution method; procedure, shortened: as §1
Klebsiella pneumoniae [32] = experiment: Antibacterial activity against extended-spectrum beta-lactamase producing Klebsiella pneumoniae 14-17 after 18 to 24 hrs by two-fold serial dilution method; procedure, shortened: as §1
[33] = test system: Staphylococcus epidermidis; experiment: Antibacterial activity against methicillin-resistant Staphylococcus epidermidis 14-22 after 18 to 24 hrs by two-fold serial dilution method; procedure, shortened: as §2
Pseudomonas aeruginosa [34] = experiment: Antibacterial activity against Pseudomonas aeruginosa ATCC 27853 after 18 to 24 hrs by two-fold serial dilution method; procedure, shortened: as §1

CO/N=C1/CN(c2nc3c(cc2F)c(=O)c(C(=O)O)cn3C2CC2)CC1CNC1CC1 (stereo not given)
MIC (Staphylococcus aureus [1]): < 0.008 µg/mL | MIC (Klebsiella pneumoniae [2]): 128 µg/mL (≈ 298 µM) | MIC [3]: 32 µg/mL (≈ 74.5 µM) | MIC90 [4]: 0.44 µg/mL (≈ 1.02 µM) | MIC [5]: 16 µg/mL (≈ 37.3 µM) | MIC (Staphylococcus aureus [6]): 8 µg/mL (≈ 18.6 µM) | MIC (Enterococcus faecalis [7]): 0.5 µg/mL (≈ 1.16 µM) | MIC (Staphylococcus aureus [8]): 8 µg/mL (≈ 18.6 µM) | MIC (Staphylococcus aureus [9]): > 128 µg/mL | MIC (Klebsiella pneumoniae [10]): 128 µg/mL (≈ 298 µM) | MIC (Klebsiella pneumoniae [11]): 16 µg/mL (≈ 37.3 µM) | MIC (Klebsiella pneumoniae [12]): 128 µg/mL (≈ 298 µM) | MIC (Escherichia coli [13]): > 128 µg/mL | MIC (Staphylococcus aureus [14]): 8 µg/mL (≈ 18.6 µM) | MIC (Pseudomonas aeruginosa [15]): 32 µg/mL (≈ 74.5 µM) | MIC (Klebsiella pneumoniae [16]): > 128 µg/mL | MIC (Enterococcus faecium [17]): 32 µg/mL (≈ 74.5 µM) | MIC (Streptococcus pneumoniae): 4 µg/mL (≈ 9.31 µM) | MIC (Pseudomonas aeruginosa [18]): 32 µg/mL (≈ 74.5 µM) | MIC (Enterococcus faecium [19]): 32 µg/mL (≈ 74.5 µM) | MIC (Escherichia coli [20]): > 128 µg/mL | MIC (Enterococcus faecium [21]): 16 µg/mL (≈ 37.3 µM) | MIC [22]: > 128 µg/mL | MIC (Staphylococcus aureus [23]): 4 µg/mL (≈ 9.31 µM) | MIC (Enterococcus faecalis [24]): 64 µg/mL (≈ 149 µM) | MIC (Escherichia coli [25]): 0.5 µg/mL (≈ 1.16 µM) | MIC [26]: 16 µg/mL (≈ 37.3 µM) | MIC (Pseudomonas aeruginosa [27]): 8 µg/mL (≈ 18.6 µM) | MIC (Escherichia coli [28]): 16 µg/mL (≈ 37.3 µM) | MIC (Klebsiella pneumoniae [29]): 32 µg/mL (≈ 74.5 µM) | MIC (Escherichia coli [30]): > 128 µg/mL | MIC (Pseudomonas aeruginosa [31]): 32 µg/mL (≈ 74.5 µM) | MIC (Klebsiella pneumoniae [32]): 16 µg/mL (≈ 37.3 µM) | MIC [33]: 16 µg/mL (≈ 37.3 µM) | MIC (Pseudomonas aeruginosa [34]): 16 µg/mL (≈ 37.3 µM)

CCO/N=C1/CN(c2nc3c(cc2F)c(=O)c(C(=O)O)cn3[C@@H]2C[C@@H]2F)CC1CNC1CC1 (stereo not given in full)
MIC (Staphylococcus aureus [1]): < 0.008 µg/mL | MIC (Klebsiella pneumoniae [2]): 32 µg/mL (≈ 69.3 µM) | MIC [3]: 16 µg/mL (≈ 34.7 µM) | MIC90 [4]: 0.72 µg/mL (≈ 1.56 µM) | MIC [5]: 16 µg/mL (≈ 34.7 µM) | MIC (Staphylococcus aureus [6]): 4 µg/mL (≈ 8.67 µM) | MIC (Enterococcus faecalis [7]): 0.125 µg/mL (≈ 0.271 µM) | MIC (Staphylococcus aureus [8]): 8 µg/mL (≈ 17.3 µM) | MIC (Staphylococcus aureus [9]): 16 µg/mL (≈ 34.7 µM) | MIC (Klebsiella pneumoniae [10]): 128 µg/mL (≈ 277 µM) | MIC (Klebsiella pneumoniae [11]): 32 µg/mL (≈ 69.3 µM) | MIC (Klebsiella pneumoniae [12]): 32 µg/mL (≈ 69.3 µM) | MIC (Escherichia coli [13]): 128 µg/mL (≈ 277 µM) | MIC (Staphylococcus aureus [14]): 8 µg/mL (≈ 17.3 µM) | MIC (Pseudomonas aeruginosa [15]): 32 µg/mL (≈ 69.3 µM) | MIC (Klebsiella pneumoniae [16]): 128 µg/mL (≈ 277 µM) | MIC (Enterococcus faecium [17]): 4 µg/mL (≈ 8.67 µM) | MIC (Streptococcus pneumoniae): 1 µg/mL (≈ 2.17 µM) | MIC (Pseudomonas aeruginosa [18]): 32 µg/mL (≈ 69.3 µM) | MIC (Enterococcus faecium [19]): 32 µg/mL (≈ 69.3 µM) | MIC (Escherichia coli [20]): > 128 µg/mL | MIC (Enterococcus faecium [21]): 16 µg/mL (≈ 34.7 µM) | MIC [22]: 64 µg/mL (≈ 139 µM) | MIC (Staphylococcus aureus [23]): 4 µg/mL (≈ 8.67 µM) | MIC (Enterococcus faecalis [24]): 32 µg/mL (≈ 69.3 µM) | MIC (Escherichia coli [25]): 0.03 µg/mL (≈ 0.065 µM) | MIC [26]: 32 µg/mL (≈ 69.3 µM) | MIC (Pseudomonas aeruginosa [27]): 8 µg/mL (≈ 17.3 µM) | MIC (Escherichia coli [28]): 16 µg/mL (≈ 34.7 µM) | MIC (Klebsiella pneumoniae [29]): 64 µg/mL (≈ 139 µM) | MIC (Escherichia coli [30]): 128 µg/mL (≈ 277 µM) | MIC (Pseudomonas aeruginosa [31]): 32 µg/mL (≈ 69.3 µM) | MIC (Klebsiella pneumoniae [32]): 32 µg/mL (≈ 69.3 µM) | MIC [33]: 8 µg/mL (≈ 17.3 µM) | MIC (Pseudomonas aeruginosa [34]): 16 µg/mL (≈ 34.7 µM)
